Experimental findings from ChEMBL document CHEMBL1121368, “7-(Aminoacyl) and 7-(aminoalkyl) derivatives of 1,2,6,7-tetrahydroindolo[1,7-ab][1,5]benzodiazepines as potential antidepressant agents” (1980) are described below.

Usually ED50 stands for the midpoint of the dose-response relation.

Test [1] can be described thus: Evaluated for antidepressant activity by its ability to inhibit tetrabenazine-induced (TBZ) ptosis in mice. Format: functional. The settings on record: Mus musculus. An outline of the steps: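 Mice given tetrabenazine to induce ptosis; inhibition of ptosis scored. Compounds were screened at 20 mg/kg ip. […] ">20" marks activity at the 20 mg/kg ip screening dose without a dose-response run.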

The species entered for another test is Mus musculus. The test is described as follows: Evaluated for antidepressant activity by its ability to inhibit tetrabenazine-induced (TBZ) ptosis in mice; Inactive. Format: functional, organism-based.

Active and inactive are the calls of the source. No cut-off for these calls is given here.

In test [1], `CN(C)CCCN1Cc2cccc3c2N(CC3)c2ccccc21.Cl.Cl` registered an ED50 of 16 mg/kg. On the same count and under the same terms, then `Br.Br.CC1c2cccc3c2N(CC3)c2ccccc2N1CCN` (stereo unspecified), with 2.2 mg/kg; and `CC1c2cccc3c2N(CC3)c2ccccc2N1C(=O)CCN(C)C` (stereo unspecified), with 16 mg/kg. The same measure, in the same setting: next, `CC1c2cccc3c2N(CC3)c2ccccc2N1C(=O)CCN1CCCCC1` (stereo unspecified): above 20 mg/kg. On to `CNCCC(=O)N1c2ccccc2N2CCc3cc(Cl)cc(c32)C1C` (stereo unspecified), for which the ED50 result in the test listed under Mus musculus was “inactive”. Same read-out and setting: then `CC1c2cc(Cl)cc3c2N(CC3)c2ccccc2N1C(=O)CN(C)C` (stereo unspecified), with “inactive”.

`Br.Br.CNCCCN1Cc2cccc3c2N(CC3)c2ccccc21`: the ED50 in test [1] is 1.5 mg/kg. Still for that read-out and setting: then `CCCNCCC(=O)N1c2ccccc2N2CCc3cccc(c32)C1C.Cl` (stereo unspecified), with above 20 mg/kg; and `CN(C)CCN1c2ccccc2N2CCc3cccc(c32)C1CCc1ccccc1.O=C(O)C(=O)O` (stereo unspecified), with above 20 mg/kg. On the same count and under the same terms, next, `CN(C)CCC(=O)N1Cc2cccc3c2N(CC3)c2ccccc21`: above 20 mg/kg; `CN(C)CCC(=O)N1c2ccccc2N2CCc3cccc(c32)C1C1CCCCC1.Cl` (stereo unspecified): above 20 mg/kg; `CN(C)CC(=O)N1Cc2cccc3c2N(CC3)c2ccccc21`: above 20 mg/kg. As to `CC1c2cc(Cl)cc3c2N(CC3)c2ccccc2N1C(=O)CCN(C)C` (stereo unspecified), in the test filed under Mus musculus, the ED50 result was “inactive”.

Turning to `CNCCCN1c2ccccc2N2CCc3cccc(c32)C1C.Cl.Cl` (stereo unspecified), in test [1], it took a dose of 9.5 mg/kg to reach the 50% effect level (ED50). Same read-out and setting: next, `CNCCC(=O)N1c2ccccc2N2CCc3cccc(c32)C1C` (stereo unspecified): 4 mg/kg; `CCCNCC(=O)N1c2ccccc2N2CCc3cccc(c32)C1C` (stereo unspecified): above 20 mg/kg; `CC1c2cccc3c2N(CC3)c2ccccc2N1C(=O)CN(C)C` (stereo unspecified): 13.5 mg/kg. In test [1], `CNCC(=O)N1Cc2cccc3c2N(CC3)c2ccccc21` had an ED50 above 20 mg/kg.

Consider `Br.CC1c2cccc3c2N(CC3)c2ccccc2N1CCN(C)C` (stereo unspecified), for which it took a dose of 5 mg/kg to reach the 50% effect level in test [1] (ED50). `CNCCN1Cc2cccc3c2N(CC3)c2ccccc21.O=C(O)C(=O)O` yielded an ED50 in test [1] above 20 mg/kg. `CNCC(=O)N1c2ccccc2N2CCc3cccc(c32)C1C` (stereo unspecified): in test [1], the 50% effect level (ED50) was put at a dose of 2 mg/kg.

As to `CCN(CC)CCC(=O)N1c2ccccc2N2CCc3cccc(c32)C1C` (stereo unspecified), the ED50 in test [1] is above 20 mg/kg. Regarding `CNCC(=O)N1c2ccccc2N2CCc3cc(Cl)cc(c32)C1C` (stereo unspecified), the ED50 entry in the test listed under Mus musculus was “inactive”. `Br.Br.CNCCN1c2ccccc2N2CCc3cccc(c32)C1C` (stereo unspecified) came in with an ED50 in test [1] of 8 mg/kg. As to `CNCCN1c2ccccc2N2CCc3cc(Cl)cc(c32)C1C` (stereo unspecified), in the test filed under Mus musculus, the ED50 result was “inactive”. In test [1], `CC1c2cccc3c2N(CC3)c2ccccc2N1C(=O)CCN1CCN(c2ccccc2)CC1` (stereo unspecified) displayed an ED50 above 20 mg/kg.

In test [1], `CN(C)CCC=C1c2ccccc2CCc2ccccc21` [AMITRIPTYLINE] displayed an ED50 of 4.5 mg/kg.

As to `CC1c2cccc3c2N(CC3)c2ccccc2N1C(=O)CCCN(C)C.Cl` (stereo unspecified), the ED50 in test [1] is above 20 mg/kg. On the same count and under the same terms, next, `Br.Br.CCCNCCN1c2ccccc2N2CCc3cccc(c32)C1C` (stereo unspecified): above 20 mg/kg.

For `CNCCCN1c2ccccc2N2CCc3cc(Cl)cc(c32)C1C` (stereo unspecified), the ED50 entry in the test listed under Mus musculus is “inactive”. The molecule `CNCCCN1c2ccccc2CCc2ccccc21` [DESIPRAMINE] yielded an ED50 in test [1] of 1.5 mg/kg.
